In general, IC50 refers to the midpoint of a concentration-inhibition curve.

From PMC10795152 (ACS Omega, 2024) come the findings set out here.

The target of one test is EGFR^L858R/T790M/C797S (Homo sapiens, UniProt P00533, C797S/L858R/T790M). The test can be described thus: In vitro enzymatic activity assay. The format is biochemical. The method in brief: (§1)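 Reaction mix: 40 mM Tris pH 7.4, 10 mM MgCl2, 0.1 mg/mL BSA, 1 mM DTT, 10 μM ATP, 25 ng kinase and 0.2 mg/mL poly(Glu,Tyr) substrate. Test compound diluted in 10% DMSO before addition, giving 1% DMSO final. Residual ATP read by luminescence, with signal inverse to kinase activity. IC50 from nonlinear regression of normalized dose–response data.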

In the next test the target is EGFR^Del19/T790M/C797S (Homo sapiens, UniProt P00533, C797S/DEL746-750/T790M). Put plainly: In vitro enzymatic activity assay. The format is biochemical. The method in brief: as §1

Take `Oc1ccccc1-c1nc(NCCN2CCNCC2)c2ccccc2n1` [4a, 2-(4-((2-(Piperazin-1-yl)ethyl)amino)quinazolin-2-yl)phenol]: the IC50 on EGFR^L858R/T790M/C797S is 1220 ± 31 nM; at EGFR^Del19/T790M/C797S, 1430 ± 22 nM.
